{
  "source": "ChEMBL document CHEMBL4007402",
  "about": "(J Med Chem, 2017)",
  "key": {"[1]": {"target": "Platelet-derived growth factor receptor alpha (Homo sapiens) (UniProt P16234)", "sequence (P16234 whole entry, the tested form may be a part)": "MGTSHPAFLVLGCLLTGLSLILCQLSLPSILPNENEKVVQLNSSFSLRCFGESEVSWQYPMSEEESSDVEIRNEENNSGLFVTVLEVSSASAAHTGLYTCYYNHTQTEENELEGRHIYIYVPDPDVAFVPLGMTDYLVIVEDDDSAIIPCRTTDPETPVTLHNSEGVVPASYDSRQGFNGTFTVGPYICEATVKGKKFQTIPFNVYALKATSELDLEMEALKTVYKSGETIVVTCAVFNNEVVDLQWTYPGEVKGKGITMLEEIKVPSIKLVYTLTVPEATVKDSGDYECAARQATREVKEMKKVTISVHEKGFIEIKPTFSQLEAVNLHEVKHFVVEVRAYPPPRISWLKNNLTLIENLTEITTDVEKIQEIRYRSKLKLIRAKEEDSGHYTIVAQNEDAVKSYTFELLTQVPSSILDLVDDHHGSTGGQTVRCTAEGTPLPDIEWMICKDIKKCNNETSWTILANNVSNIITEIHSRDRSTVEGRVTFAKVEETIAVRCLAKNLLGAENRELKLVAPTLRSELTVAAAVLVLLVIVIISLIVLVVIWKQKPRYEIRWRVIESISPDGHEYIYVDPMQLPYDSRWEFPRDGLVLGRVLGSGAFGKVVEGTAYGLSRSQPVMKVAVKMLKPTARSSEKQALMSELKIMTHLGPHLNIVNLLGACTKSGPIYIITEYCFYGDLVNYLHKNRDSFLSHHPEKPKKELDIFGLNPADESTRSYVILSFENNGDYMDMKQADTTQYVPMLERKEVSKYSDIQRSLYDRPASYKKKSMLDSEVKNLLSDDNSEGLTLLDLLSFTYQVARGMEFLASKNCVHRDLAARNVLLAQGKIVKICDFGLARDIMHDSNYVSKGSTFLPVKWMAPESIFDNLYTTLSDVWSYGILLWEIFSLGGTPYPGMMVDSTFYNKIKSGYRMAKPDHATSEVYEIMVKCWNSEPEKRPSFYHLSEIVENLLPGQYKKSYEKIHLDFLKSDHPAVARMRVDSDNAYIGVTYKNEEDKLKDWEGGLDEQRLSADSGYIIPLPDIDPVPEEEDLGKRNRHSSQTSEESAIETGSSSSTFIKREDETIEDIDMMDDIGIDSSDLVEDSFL", "assay": "Inhibition of recombinant TEL-fused PDGFR-alpha (unknown origin) expressed in mouse BAF3 cells assessed as growth inhibition after 72 hrs by CellTiter-Glo or CCK-8 assay", "format": "cell-based", "summary_of_the_method": "(§1)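 Isogenic murine BaF3 cells transformed with TEL-fused kinases, whose proliferation depends on the fused kinase, were used. Parental BaF3 cells served as the general selectivity counter-screen. The anti-proliferative read-out was reported as GI50.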"}, "[2]": {"target": "Mitogen-activated protein kinase 14 (Homo sapiens, UniProt Q16539)", "sequence (Q16539 whole entry)": "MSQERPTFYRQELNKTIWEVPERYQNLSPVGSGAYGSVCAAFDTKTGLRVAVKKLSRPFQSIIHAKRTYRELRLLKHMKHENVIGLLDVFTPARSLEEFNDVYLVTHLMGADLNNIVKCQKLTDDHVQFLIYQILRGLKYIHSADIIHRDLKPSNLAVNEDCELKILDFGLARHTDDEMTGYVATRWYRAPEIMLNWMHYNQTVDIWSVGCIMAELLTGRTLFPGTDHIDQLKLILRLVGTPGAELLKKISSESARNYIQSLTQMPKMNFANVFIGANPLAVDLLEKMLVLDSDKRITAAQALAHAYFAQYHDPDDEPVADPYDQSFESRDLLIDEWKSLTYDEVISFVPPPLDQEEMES", "assay": "Inhibition of full-length recombinant human GST-tagged p38alpha expressed in Escherichia coli by Z'-LYTE assay"}, "EJ": {"tested_on": "EJ", "assay": "Growth inhibition of human EJ cells after 72 hrs by CellTiter-Glo or CCK-8 assay", "format": "functional"}, "[3]": {"target": "T1, Epithelial discoidin domain-containing receptor 1 (Homo sapiens, UniProt Q08345)", "T1 sequence (Q08345 whole entry, the tested form may be a part)": "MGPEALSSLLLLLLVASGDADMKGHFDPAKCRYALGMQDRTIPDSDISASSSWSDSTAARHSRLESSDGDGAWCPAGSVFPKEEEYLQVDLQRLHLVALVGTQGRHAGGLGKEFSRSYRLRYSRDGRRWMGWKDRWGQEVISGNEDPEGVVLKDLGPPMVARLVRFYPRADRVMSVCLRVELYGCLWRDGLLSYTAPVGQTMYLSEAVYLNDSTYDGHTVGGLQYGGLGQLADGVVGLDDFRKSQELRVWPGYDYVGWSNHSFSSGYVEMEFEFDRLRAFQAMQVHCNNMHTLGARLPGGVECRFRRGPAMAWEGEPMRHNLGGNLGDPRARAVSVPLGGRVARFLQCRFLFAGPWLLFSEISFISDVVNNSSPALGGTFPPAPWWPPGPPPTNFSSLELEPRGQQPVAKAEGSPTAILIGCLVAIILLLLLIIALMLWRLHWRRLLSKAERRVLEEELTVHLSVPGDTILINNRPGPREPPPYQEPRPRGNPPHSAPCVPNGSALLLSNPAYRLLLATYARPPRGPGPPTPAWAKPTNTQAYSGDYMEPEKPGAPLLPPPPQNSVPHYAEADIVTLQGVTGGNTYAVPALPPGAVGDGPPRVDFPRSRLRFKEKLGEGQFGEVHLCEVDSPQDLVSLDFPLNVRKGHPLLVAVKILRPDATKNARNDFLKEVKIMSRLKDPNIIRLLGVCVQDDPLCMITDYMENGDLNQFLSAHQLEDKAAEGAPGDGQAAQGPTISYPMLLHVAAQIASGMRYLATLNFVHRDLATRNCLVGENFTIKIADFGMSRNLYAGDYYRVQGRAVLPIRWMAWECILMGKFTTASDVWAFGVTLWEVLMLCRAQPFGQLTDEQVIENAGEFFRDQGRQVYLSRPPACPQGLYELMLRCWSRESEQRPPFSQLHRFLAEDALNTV", "assay": "Inhibition of human GST-tagged DDR1 catalytic domain expressed in baculovirus expression system by LanthaScreen assay"}, "5637": {"tested_on": "5637", "assay": "Growth inhibition of human 5637 cells after 72 hrs by CellTiter-Glo or CCK-8 assay", "format": "functional", "conditions": "Homo sapiens, 5637, 72 h"}, "[4]": {"target": "Mast/stem cell growth factor receptor Kit (Homo sapiens) (UniProt P10721)", "sequence (P10721 whole entry, the tested form may be a part)": "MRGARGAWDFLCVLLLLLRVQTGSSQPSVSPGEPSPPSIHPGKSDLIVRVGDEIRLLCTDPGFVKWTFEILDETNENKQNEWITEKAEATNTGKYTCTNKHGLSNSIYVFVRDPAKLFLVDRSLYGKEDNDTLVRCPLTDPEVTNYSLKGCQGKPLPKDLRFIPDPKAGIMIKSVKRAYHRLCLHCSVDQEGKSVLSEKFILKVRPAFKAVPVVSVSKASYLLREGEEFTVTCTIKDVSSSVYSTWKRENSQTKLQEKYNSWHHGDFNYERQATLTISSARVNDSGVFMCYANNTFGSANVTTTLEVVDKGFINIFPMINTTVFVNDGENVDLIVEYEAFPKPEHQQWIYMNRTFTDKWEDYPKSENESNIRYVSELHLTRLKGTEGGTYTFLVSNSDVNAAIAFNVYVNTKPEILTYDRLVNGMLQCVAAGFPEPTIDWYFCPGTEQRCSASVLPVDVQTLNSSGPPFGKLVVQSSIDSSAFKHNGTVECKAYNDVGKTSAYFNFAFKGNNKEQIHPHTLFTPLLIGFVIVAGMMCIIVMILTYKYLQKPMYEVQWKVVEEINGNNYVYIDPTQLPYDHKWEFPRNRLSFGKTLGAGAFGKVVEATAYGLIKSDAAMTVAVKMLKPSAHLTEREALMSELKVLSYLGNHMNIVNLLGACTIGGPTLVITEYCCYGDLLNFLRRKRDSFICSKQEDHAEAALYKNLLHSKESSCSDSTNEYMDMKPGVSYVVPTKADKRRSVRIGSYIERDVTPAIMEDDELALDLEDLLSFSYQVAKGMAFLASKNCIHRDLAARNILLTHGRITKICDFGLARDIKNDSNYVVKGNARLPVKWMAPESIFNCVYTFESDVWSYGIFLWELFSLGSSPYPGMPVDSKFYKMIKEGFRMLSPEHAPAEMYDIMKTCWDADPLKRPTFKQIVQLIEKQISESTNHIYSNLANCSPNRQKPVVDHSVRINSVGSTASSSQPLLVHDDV", "assay": "Inhibition of recombinant TEL-fused c-KIT (unknown origin) expressed in mouse BAF3 cells assessed as growth inhibition after 72 hrs by CellTiter-Glo or CCK-8 assay", "format": "cell-based", "summary_of_the_method": "as §1"}, "[5]": {"assay": "Tmax in Sprague-Dawley rat at 10 mg/kg, po", "format": "ADME, organism-based", "conditions": "in vivo", "summary_of_the_method": "(§2)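 Sprague Dawley rats given a single i.v. dose of 1 mg/kg or an oral dose of 10 mg/kg. Plasma AUC(0-t), AUC(0-∞), MRT(0-t), T1/2, Tmax and Cmax were derived and reported as mean±SD.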"}, "[6]": {"assay": "Tmax in Sprague-Dawley rat at 1 mg/kg, iv", "format": "ADME, organism-based", "conditions": "in vivo", "summary_of_the_method": "as §2"}, "769-P": {"tested_on": "769-P", "assay": "Growth inhibition of human 769-P cells after 72 hrs by CellTiter-Glo or CCK-8 assay", "format": "functional"}, "[7]": {"assay": "AUC (0 to t) in Sprague-Dawley rat at 10 mg/kg, po up to 24 hrs", "format": "ADME, organism-based", "design": "time < 24 hr, dose 10 mg/kg, route oral", "conditions": "in vivo", "summary_of_the_method": "as §2"}, "J82": {"tested_on": "J82", "assay": "Growth inhibition of human J82 cells after 72 hrs by CellTiter-Glo or CCK-8 assay", "format": "functional", "conditions": "J82, 72 h"}, "[8]": {"target": "Receptor-type tyrosine-protein kinase FLT3 (Homo sapiens) (UniProt P36888)", "sequence (P36888 whole entry, the tested form may be a part)": "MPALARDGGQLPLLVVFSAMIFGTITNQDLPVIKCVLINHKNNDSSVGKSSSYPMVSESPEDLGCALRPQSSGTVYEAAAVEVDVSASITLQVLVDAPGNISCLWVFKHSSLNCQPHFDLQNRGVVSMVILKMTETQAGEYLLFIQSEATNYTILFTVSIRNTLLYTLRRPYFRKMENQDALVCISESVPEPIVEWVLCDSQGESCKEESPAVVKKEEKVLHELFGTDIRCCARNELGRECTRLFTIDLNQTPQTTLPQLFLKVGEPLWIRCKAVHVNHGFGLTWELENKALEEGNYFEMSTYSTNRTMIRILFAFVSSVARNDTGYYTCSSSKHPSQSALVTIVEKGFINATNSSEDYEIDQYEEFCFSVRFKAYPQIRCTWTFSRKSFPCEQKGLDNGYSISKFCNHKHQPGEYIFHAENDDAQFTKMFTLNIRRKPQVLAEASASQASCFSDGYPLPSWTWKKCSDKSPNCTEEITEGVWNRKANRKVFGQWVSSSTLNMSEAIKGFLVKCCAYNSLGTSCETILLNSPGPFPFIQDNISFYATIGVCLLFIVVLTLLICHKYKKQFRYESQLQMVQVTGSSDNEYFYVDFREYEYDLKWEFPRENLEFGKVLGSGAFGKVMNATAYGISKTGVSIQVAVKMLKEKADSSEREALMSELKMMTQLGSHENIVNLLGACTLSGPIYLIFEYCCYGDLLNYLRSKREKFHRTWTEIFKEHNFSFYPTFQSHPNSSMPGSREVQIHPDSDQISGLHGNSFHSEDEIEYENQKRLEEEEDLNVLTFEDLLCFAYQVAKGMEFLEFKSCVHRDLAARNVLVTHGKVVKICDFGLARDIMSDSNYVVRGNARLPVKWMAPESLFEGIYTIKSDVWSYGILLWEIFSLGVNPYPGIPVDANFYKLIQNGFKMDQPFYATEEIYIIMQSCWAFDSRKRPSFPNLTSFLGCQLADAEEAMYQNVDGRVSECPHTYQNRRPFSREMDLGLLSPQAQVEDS", "assay": "Inhibition of recombinant TEL-fused FLT3 (unknown origin) expressed in mouse BAF3 cells assessed as growth inhibition after 72 hrs by CellTiter-Glo or CCK-8 assay", "format": "cell-based", "summary_of_the_method": "as §1"}, "[9]": {"target": "T1, Epithelial discoidin domain-containing receptor 1", "assay": "Binding affinity to human DDR1 (565 to 876 amino acid residues) expressed in bacterial expression system assessed as percent control number at 1 uM by KINOMEscan assay", "summary_of_the_method": "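KINOMEscan competition binding panel of 468 kinases, with the compound tested at 1 µM. Binding is expressed as percent of control relative to DMSO.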"}, "PC-3": {"tested_on": "PC-3", "assay": "Growth inhibition of human PC3 cells after 72 hrs by CellTiter-Glo or CCK-8 assay", "format": "functional", "conditions": "PC-3, 72 h"}},
  "data": [
    {"smiles": "C=CC(=O)Nc1cc(Nc2ncc(C(=O)Nc3cc(NC(=O)c4cc(OC)c(OC)c(OC)c4)ccc3C)c(NC)n2)ccc1C", "values": [
      {"measurement": "GI50", "setting": "[1]", "result": 670, "unit": "nM"},
      {"measurement": "IC50", "setting": "[2]", "result": 106, "unit": "nM"},
      {"measurement": "GI50", "setting": "EJ", "result": "> 10000", "unit": "nM"},
      {"measurement": "IC50", "setting": "[3]", "result": 265, "unit": "nM"},
      {"measurement": "GI50", "setting": "5637", "result": "> 10000", "unit": "nM"},
      {"measurement": "GI50", "setting": "[4]", "result": 2010, "unit": "nM"},
      {"measurement": "Tmax", "setting": "[5]", "result": 11.4, "unit": "min"},
      {"measurement": "Tmax", "setting": "[6]", "result": 1.02, "unit": "min"},
      {"measurement": "GI50", "setting": "769-P", "result": "> 10000", "unit": "nM"},
      {"measurement": "AUC(0-t) at 24 h", "setting": "[7]", "result": 13.4, "unit": "ng·h/mL"},
      {"measurement": "GI50", "setting": "J82", "result": 5780, "unit": "nM"},
      {"measurement": "GI50", "setting": "[8]", "result": "> 10000", "unit": "nM"},
      {"measurement": "Activity", "setting": "[9]", "result": 0.05, "unit": "%"},
      {"measurement": "GI50", "setting": "PC-3", "result": 3450, "unit": "nM"}
    ]}
  ]
}
